Data taken from ChEMBL document CHEMBL2424574, “Structure-activity relationships and pharmacophore model of a noncompetitive pyrazoline containing class of GluN2C/GluN2D selective antagonists” (J Med Chem, 2013).
Activity calls are given as the source filed them. The rule behind the calls is not given here.

Columns and labels:
[1] = system: Liver microsomes; test: Half life in human liver microsomes at 1 uM; type: ADME, Microsome
How it was run: (§1)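 Human liver microsomes 0.5 mg/mL in 100 mM potassium phosphate pH 7.4 with 5 mM MgCl2 and 1 μM test compound. Preincubated 3 min at 37 °C, then started with 1 mM NADPH, with a testosterone control in parallel. Sampled at 0, 10, 20, 30 and 60 min and quenched in cold acetonitrile/water with formic acid and internal standard. Percent remaining by LC-MS/MS (MRM) versus time 0. t1/2 = 0.693/k from the ln-remaining slope; CLint = k/protein concentration.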

[2] = system: Liver microsomes; test: Intrinsic clearance in human liver microsomes measured per mg of protein at 1 uM by LC-MS/MS analysis; type: ADME, Microsome; how it was run: as §1
[3] = system: Liver microsomes; test: Metabolic stability in human liver microsomes assessed as compound remaining at 1 uM after 60 mins by LC-MS/MS analysis; type: ADME, Microsome; details: 1 h; how it was run: as §1
[4] = system: Liver microsomes; test: Metabolic stability in human liver microsomes assessed as compound remaining at 1 uM after 30 mins by LC-MS/MS analysis; type: ADME, Microsome; details: 0.5 h; how it was run: as §1
[5] = system: Liver microsomes; test: Metabolic stability in human liver microsomes assessed as compound remaining at 1 uM after 20 mins by LC-MS/MS analysis; type: ADME, Microsome; how it was run: as §1
[6] = system: MDCK; test: Permeability across basolateral to apical side in dog MDCK cells expressing MDR1 assessed as compound recovery at 5 uM after 120 mins by LC-MS/MS analysis; type: ADME, cell-based, Canis lupus familiaris; details: 2 h
How it was run: (§2)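 MDR1-MDCK monolayers grown to confluence on collagen-coated polycarbonate membranes. Assay buffer was HBSS with 10 mM HEPES and 15 mM glucose, pH 7.4, and the receiver side also held 1% BSA. Monolayers were dosed apically (A-to-B) or basolaterally (B-to-A) at 5 μM, 37 °C, 5% CO2. Donor and receiver were sampled at 120 min, in duplicate, by LC-MS/MS (ESI). Papp and percent recovery were calculated from receiver/donor concentrations.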

[7] = system: MDCK; test: Permeability across apical to basolateral side in dog MDCK cells expressing MDR1 assessed as compound recovery at 5 uM after 120 mins by LC-MS/MS analysis; type: ADME, cell-based, Canis lupus familiaris; details: 2 h; how it was run: as §2
[8] = system: Plasma; test: Metabolic stability in rat plasma after 2 hrs; type: ADME, cell-free
How it was run: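 Stability followed in human, rat or mouse plasma over a 2-hour time course.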

[9] = target: 5-hydroxytryptamine receptor 6 (Homo sapiens, UniProt P50406); test: Inhibition of 5HT6 receptor (unknown origin)
5-hydroxytryptamine receptor 6, sequence (P50406 whole entry): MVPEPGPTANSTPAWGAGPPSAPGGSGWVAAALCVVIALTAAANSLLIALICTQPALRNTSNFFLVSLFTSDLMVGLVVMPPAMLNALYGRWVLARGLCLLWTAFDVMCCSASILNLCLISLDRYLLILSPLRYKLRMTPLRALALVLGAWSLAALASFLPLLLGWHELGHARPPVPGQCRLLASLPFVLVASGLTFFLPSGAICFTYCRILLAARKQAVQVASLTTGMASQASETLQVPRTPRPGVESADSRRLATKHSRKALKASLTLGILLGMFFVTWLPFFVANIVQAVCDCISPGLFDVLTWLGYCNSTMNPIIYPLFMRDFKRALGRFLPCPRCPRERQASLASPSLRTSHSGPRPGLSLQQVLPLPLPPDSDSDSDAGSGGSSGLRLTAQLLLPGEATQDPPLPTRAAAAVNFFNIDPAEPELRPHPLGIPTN
How it was run: (§3)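 Radioligand panel screening was run through the NIMH Psychoactive Drug Screening Program with compounds at 5 µM.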

[10] = organism: Rattus norvegicus; test: Selectivity ratio of IC50 for recombinant rat GluN2B receptor to IC50 for recombinant rat GluN2D receptor
How it was run: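 Rat GluN1 co-expressed with GluN2A, GluN2B or GluN2D in Xenopus oocytes. Two-electrode voltage clamp at −40 mV in 90 NaCl, 1 KCl, 0.5 BaCl2, 0.005 EDTA, 10 HEPES (mM), pH 7.4, 23 °C; final DMSO 0.1–0.05%. IC50s came from Hill fits to averaged composite concentration-response curves (5–24 oocytes, 2–4 frogs). Ratio is GluN2A or GluN2B IC50 over GluN2D IC50.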

[11] = target: Glutamate receptor ionotropic, NMDA 2D (Rattus norvegicus, UniProt P35439+Q62645); test: Negative allosteric modulation of recombinant rat GluN2D receptor expressed in Xenopus laevis oocytes by two-electrode voltage clamp method; type: cell-based, Oocyte
Glutamate receptor ionotropic, NMDA 2D, sequence (Q62645 whole entry, one chain of several): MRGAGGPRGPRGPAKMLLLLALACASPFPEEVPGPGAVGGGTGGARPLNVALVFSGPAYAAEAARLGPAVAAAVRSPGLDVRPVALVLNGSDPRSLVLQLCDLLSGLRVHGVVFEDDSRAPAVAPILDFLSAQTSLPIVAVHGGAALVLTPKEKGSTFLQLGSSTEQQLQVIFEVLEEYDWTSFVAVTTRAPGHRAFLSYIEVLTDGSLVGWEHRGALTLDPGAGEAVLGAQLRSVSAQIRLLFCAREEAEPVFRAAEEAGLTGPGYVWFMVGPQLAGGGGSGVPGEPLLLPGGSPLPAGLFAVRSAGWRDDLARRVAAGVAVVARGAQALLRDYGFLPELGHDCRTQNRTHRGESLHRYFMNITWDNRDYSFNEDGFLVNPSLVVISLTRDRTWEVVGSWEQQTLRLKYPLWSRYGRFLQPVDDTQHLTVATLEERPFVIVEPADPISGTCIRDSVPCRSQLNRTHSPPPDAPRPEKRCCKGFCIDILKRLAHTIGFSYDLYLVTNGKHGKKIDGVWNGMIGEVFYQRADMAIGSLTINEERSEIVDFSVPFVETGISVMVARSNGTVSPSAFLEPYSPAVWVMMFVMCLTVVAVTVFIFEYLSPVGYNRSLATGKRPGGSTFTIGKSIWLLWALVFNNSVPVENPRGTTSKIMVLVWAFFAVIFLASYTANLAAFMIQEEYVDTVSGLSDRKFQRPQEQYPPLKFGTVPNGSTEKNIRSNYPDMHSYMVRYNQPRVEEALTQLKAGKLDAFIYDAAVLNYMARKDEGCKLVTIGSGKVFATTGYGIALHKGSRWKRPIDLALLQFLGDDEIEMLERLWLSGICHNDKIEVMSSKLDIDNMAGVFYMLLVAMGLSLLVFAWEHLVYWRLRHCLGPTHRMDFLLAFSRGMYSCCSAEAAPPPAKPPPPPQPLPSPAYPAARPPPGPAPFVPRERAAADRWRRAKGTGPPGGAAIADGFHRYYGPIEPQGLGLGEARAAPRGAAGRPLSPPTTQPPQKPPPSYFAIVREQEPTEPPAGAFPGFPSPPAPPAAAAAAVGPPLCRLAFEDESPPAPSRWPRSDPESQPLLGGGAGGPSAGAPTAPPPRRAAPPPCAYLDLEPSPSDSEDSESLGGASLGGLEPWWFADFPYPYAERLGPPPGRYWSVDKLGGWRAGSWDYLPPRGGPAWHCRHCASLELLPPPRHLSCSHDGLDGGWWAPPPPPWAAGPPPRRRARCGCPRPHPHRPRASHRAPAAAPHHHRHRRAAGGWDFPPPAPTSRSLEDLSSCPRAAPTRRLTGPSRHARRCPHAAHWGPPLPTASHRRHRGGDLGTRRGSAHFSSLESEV
How it was run: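 Two-electrode voltage clamp of Xenopus oocytes expressing rat GluN1 with GluN2A, 2B, 2C or 2D. Holding potential −40 mV in recording solution (mM: 90 NaCl, 1 KCl, 0.5 BaCl2, 0.005 EDTA, 10 HEPES, pH 7.4, 23 °C). Compounds diluted from 20 mM DMSO stocks to 0.05–0.1% final DMSO. IC50 from a Hill fit to the averaged composite concentration–response curve, 5–24 oocytes from 2–4 frogs.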

[12] = target: Glutamate receptor ionotropic, kainate 2 (Homo sapiens) (UniProt Q13002); test: Inhibition of GluK2 receptor (unknown origin) expressed in Xenopus laevis oocytes assessed as inhibition of glutamate-induced current at 3 uM by two-electrode voltage clamp method; values are per cent of control; details: Oocyte
Glutamate receptor ionotropic, kainate 2 (Homo sapiens), sequence (Q13002 whole entry): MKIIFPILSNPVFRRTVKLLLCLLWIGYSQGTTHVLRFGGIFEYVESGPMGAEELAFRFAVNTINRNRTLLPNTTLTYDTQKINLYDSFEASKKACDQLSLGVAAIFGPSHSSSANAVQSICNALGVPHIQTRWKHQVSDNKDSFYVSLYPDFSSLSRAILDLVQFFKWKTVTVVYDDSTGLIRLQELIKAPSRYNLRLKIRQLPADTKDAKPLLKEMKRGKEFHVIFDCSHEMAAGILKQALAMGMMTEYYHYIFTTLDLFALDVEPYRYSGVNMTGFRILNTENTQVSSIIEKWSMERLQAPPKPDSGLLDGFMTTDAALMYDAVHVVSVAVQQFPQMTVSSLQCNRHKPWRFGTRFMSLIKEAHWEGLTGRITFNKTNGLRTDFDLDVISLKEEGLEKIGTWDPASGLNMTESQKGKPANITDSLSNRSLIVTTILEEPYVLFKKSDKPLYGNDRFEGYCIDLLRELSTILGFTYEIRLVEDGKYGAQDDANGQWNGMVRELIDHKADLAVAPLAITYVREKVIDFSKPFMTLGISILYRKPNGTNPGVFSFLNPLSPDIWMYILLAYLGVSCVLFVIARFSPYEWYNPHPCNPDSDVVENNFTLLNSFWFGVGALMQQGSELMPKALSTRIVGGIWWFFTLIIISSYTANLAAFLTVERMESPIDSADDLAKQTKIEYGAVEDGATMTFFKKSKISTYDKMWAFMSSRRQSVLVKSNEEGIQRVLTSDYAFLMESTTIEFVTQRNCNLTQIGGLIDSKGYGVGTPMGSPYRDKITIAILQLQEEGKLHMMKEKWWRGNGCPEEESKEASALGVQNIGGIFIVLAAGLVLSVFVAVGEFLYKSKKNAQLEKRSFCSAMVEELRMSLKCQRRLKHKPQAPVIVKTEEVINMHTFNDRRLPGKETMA

[13] = target: Glutamate receptor ionotropic, kainate 1 (Homo sapiens) (UniProt P39086); test: Inhibition of GluK1 receptor (unknown origin) expressed in Xenopus laevis oocytes assessed as inhibition of glutamate-induced current at 3 uM by two-electrode voltage clamp method; values are per cent of control; details: Oocyte
Glutamate receptor ionotropic, kainate 1 (Homo sapiens), sequence (P39086 whole entry): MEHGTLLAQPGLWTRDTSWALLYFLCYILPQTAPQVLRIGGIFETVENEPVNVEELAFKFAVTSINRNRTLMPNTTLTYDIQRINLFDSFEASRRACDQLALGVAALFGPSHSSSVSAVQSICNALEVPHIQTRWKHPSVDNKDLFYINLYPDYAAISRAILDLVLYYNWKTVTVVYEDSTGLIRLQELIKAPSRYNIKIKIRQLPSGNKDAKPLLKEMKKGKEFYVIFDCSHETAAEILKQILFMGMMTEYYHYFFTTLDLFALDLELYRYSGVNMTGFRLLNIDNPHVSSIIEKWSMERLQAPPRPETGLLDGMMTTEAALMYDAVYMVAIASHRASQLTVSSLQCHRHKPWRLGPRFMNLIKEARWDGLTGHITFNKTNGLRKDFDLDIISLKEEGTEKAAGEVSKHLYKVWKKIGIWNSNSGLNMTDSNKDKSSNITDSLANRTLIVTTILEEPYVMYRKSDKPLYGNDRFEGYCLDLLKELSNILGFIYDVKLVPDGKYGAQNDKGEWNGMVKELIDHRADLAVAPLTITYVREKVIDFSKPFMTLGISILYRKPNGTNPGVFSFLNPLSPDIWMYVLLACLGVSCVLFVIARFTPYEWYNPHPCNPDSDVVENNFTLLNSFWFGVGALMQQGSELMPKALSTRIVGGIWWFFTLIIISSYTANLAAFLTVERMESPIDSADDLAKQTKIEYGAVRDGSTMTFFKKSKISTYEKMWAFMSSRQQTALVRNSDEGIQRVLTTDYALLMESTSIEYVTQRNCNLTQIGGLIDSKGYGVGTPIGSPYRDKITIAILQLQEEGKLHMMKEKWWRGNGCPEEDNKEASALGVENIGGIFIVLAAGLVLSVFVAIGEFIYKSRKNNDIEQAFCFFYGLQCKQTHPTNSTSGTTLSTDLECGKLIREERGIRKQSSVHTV

[14] = target: Glutamate receptor 3 (Homo sapiens) (UniProt P42263); test: Inhibition of GluA3 receptor (unknown origin) expressed in Xenopus laevis oocytes assessed as inhibition of glutamate-induced current at 3 uM by two-electrode voltage clamp method; values are per cent of control; details: Oocyte
[15] = target: Glutamate receptor 2 (Homo sapiens) (UniProt P42262); test: Inhibition of GluA2 receptor (unknown origin) expressed in Xenopus laevis oocytes assessed as inhibition of glutamate-induced current at 3 uM by two-electrode voltage clamp method; values are per cent of control; details: Oocyte
Glutamate receptor 2 (Homo sapiens), sequence (P42262 whole entry): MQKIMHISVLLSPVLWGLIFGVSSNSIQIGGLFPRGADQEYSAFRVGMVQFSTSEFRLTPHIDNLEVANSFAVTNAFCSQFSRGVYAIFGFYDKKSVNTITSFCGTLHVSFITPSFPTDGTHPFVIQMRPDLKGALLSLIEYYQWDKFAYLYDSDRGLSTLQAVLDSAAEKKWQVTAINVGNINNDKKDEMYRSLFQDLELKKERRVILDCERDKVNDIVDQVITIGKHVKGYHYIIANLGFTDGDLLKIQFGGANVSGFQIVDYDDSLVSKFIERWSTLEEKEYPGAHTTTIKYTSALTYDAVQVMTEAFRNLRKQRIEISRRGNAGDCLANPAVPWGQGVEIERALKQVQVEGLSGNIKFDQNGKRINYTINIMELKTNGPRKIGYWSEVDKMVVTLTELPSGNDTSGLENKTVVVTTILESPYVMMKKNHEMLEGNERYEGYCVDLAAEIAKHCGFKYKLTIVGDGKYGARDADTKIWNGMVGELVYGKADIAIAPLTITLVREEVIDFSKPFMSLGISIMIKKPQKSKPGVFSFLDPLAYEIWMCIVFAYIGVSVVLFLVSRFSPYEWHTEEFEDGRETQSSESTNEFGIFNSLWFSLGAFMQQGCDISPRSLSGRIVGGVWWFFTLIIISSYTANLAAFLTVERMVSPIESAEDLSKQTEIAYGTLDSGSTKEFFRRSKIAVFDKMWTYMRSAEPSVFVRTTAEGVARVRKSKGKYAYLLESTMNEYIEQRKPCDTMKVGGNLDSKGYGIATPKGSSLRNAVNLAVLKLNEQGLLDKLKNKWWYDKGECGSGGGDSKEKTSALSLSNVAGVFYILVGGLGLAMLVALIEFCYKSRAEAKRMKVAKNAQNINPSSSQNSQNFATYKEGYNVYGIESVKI

[16] = target: 5-hydroxytryptamine receptor 3A (Homo sapiens) (UniProt P46098); test: Inhibition of serotonin 5-HT3A receptor (unknown origin) expressed in Xenopus laevis oocytes assessed as inhibition of serotonin-induced current at 3 uM by two-electrode voltage clamp method; values are per cent of control; details: Oocyte
5-hydroxytryptamine receptor 3A (Homo sapiens), sequence (P46098 whole entry): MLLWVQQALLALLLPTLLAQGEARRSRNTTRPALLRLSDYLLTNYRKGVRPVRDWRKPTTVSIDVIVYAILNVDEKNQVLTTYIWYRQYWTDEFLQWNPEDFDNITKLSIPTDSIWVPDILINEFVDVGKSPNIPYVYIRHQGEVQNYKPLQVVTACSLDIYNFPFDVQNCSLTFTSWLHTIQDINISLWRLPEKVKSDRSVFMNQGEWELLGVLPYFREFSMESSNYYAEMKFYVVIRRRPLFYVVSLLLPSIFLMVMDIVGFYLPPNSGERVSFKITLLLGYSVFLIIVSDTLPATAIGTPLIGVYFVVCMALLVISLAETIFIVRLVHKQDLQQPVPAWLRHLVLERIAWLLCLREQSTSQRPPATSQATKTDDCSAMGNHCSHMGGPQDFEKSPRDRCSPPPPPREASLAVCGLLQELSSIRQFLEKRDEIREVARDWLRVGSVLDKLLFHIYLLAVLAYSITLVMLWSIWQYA

[17] = target: Glutamate NMDA receptor; GRIN1/GRIN2A (Homo sapiens) (UniProt Q05586+Q12879); test: Inhibition of GluN1/GluN2A receptor (unknown origin) expressed in Xenopus laevis oocytes assessed as inhibition of glutamate/glycine-induced current at 3 uM by two-electrode voltage clamp method; values are per cent of control; details: Oocyte
[18] = target: Neuronal acetylcholine receptor; alpha4/beta2 (Homo sapiens) (UniProt P17787+P43681); test: Inhibition of human nicotinic acetylcholine receptor subunit alpha-4 beta-2 expressed in Xenopus laevis oocytes assessed as inhibition of acetylcholine-induced current at 3 uM by two-electrode voltage clamp method; values are per cent of control; details: Oocyte
[19] = target: Nicotinic acetylcholine receptor alpha1/beta1/gamma/delta (Mus musculus) (UniProt P04756+P09690+P02716+P04760); test: Inhibition of mouse nicotinic acetylcholine receptor subunit alpha1beta1gammadelta expressed in Xenopus laevis oocytes assessed as inhibition of acetylcholine-induced current at 3 uM by two-electrode voltage clamp method; values are per cent of control; details: Oocyte
[20] = target: 5-hydroxytryptamine receptor 1E (Homo sapiens, UniProt P28566); test: Inhibition of 5HT1E receptor (unknown origin); how it was run: as §3
[21] = organism: Homo sapiens; test: Inhibition of GluN2D receptor L705F mutant (unknown origin)
[22] = organism: Homo sapiens; test: Inhibition of GluN2D receptor Q801Y mutant (unknown origin)
[23] = target: Ionotropic glutamate receptor NMDA 1/2D (Homo sapiens) (UniProt Q05586+O15399); details: Oocyte, 1 uM

Compound	Stability [8]	Ki [9]	Ratio IC50 [10]	IC50 [11]	residual activity [12]	residual activity [13]	residual activity [14]	residual activity [15]	residual activity [16]	residual activity [17]	residual activity [18]	residual activity [19]	further results
O=C(O)CCC(=O)N1N=C(c2c(-c3ccc(Cl)cc3)c3ccccc3[nH]c2=O)CC1c1ccc(Cl)cc1 (racemic)	Stable	> 10000 nM	50	440 nM	97%	97%	99%	98%	95%	89%	79%	94%	t1/2 [1]: > 1 h; CLint [2]: < 20 µL/min/mg; Stability [3]: 86%; Stability [4]: 115%; Stability [5]: 100%; Drug recovery [6]: 76%; Drug recovery [7]: 73%
O=C(O)/C=C/C(=O)N1N=C(c2c(-c3ccc(Br)cc3)c3ccccc3[nH]c2=O)CC1c1ccc(Cl)cc1 (racemic)	Stable	> 10000 nM	63	190 nM	97%	100%	100%	96%	95%	89%	82%	98%	Ki [20]: > 10000 nM; inhibition [21]: inactive; inhibition [22]: inactive; residual activity [23]: 4.8%
